{"source": "ChEMBL document CHEMBL3421565", "about": "“β-D-2'-C-Methyl-2,6-diaminopurine Ribonucleoside Phosphoramidates are Potent and Selective Inhibitors of Hepatitis C Virus (HCV) and Are Bioconverted Intracellularly to Bioactive 2,6-Diaminopurine and Guanosine 5'-Triphosphate Forms” (J Med Chem, 2015)", "key": {"[1]": {"test": "(§1) Inhibition of HCV C-terminal His-tagged NS5Bdelta21 enzyme assessed as reduction in NS5B-mediated RNA polymerization using [32P]-GpG primer, RNA template and rNTP nucleotide mix incubated for 120 mins by PAGE method", "parameters": "species or system Hepacivirus hominis", "outline": "(§2)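 Purified NS5BΔ21 (C-terminal His tag), 1 μM, at 30 °C with 1 μM 20-mer RNA template and 1 μM ³²P-GpG primer. Buffer was 40 mM Tris pH 7.5, 6 mM NaCl, 2 mM MgCl₂. Started with 10 μM NTP mix, 1 μM competing NTP and triphosphate inhibitor at 0–100 μM. Products run on 20% denaturing PAGE and quantified; IC₅₀ calculated.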"}, "Hepacivirus hominis [2]": {"test_system": "Hepacivirus hominis", "test": "as §1", "outline": "as §2"}, "Hepacivirus hominis [3]": {"test_system": "Hepacivirus hominis", "test": "Inhibition of HCV C-terminal His-tagged NS5Bdelta21 enzyme assessed as induction of pausing at sites of AMP incorporation during NS5B-mediated RNA polymerization using [32P]-GpG primer, RNA template and rNTP nucleotide mix incubated for 120 mins by PAGE method", "outline": "as §2, with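 “μM. Stopped at 120 min with EDTA/formamide.” for “μM.”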"}, "Hepatocyte [4]": {"test_system": "Hepatocyte", "test": "(§3) Drug level in human primary hepatocytes treated with 50 uM Ethyl 3-(2-(((R)-(((2R,3R,4R,5R)-5-(2,6-Diamino-9H-purin-9-yl)-3,4-dihydroxy-4-methyltetrahydrofuran-2-yl)methoxy)(((S)-1-ethoxy-1-oxopropan-2-yl)amino)phosphoryl)oxy)phenyl)-propanoate assessed as compound formation incubated for 4 hrs at 37 degC by LC-MS/MS method", "type": "ADME, cell-based", "outline": "(§4)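 Freshly plated primary human hepatocytes seeded at 1 × 10⁶ per well and acclimated overnight, then given 50 μM compound for 4 h at 37 °C. After two ice-cold PBS washes, extraction ran overnight at −20 °C in 70% methanol with 20 nM ddATP. Dried extracts went to LC–MS/MS for intracellular metabolites, as three replicates from one plate, ±SD.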"}, "[5]": {"test": "as §3, with “HuH7 cells” for “primary hepatocytes”", "type": "ADME, cell-based", "settings": "huh-7, 4 h", "outline": "(§5)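 Huh-7 cells seeded at 1 × 10⁶ per well and exposed to 50 μM compound after attachment, 4 h at 37 °C. Cells washed twice with ice-cold PBS, then extracted overnight at −20 °C in 70% methanol containing 20 nM ddATP. Supernatants were dried and analysed by LC–MS/MS for parent nucleoside and its mono-, di- and triphosphates (pmol/10⁶ cells).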"}, "Hepatocyte [6]": {"test_system": "Hepatocyte", "test": "Drug level in human primary hepatocytes treated with 50 uM beta-D-2,6-diaminopurine nucleoside assessed as compound formation incubated for 4 hrs at 37 degC by LC-MS/MS method", "type": "ADME, cell-based", "outline": "as §4"}, "[7]": {"test": "Drug level in human HuH7 cells treated with 50 uM beta-D-2,6-diaminopurine nucleoside assessed as compound formation incubated for 4 hrs at 37 degC by LC-MS/MS method", "type": "ADME, cell-based", "settings": "huh-7, 4 h", "outline": "as §5"}, "[8]": {"test": "(§6) Drug level in human HuH7 cells treated with 50 uM Isopropyl 3-(2-(((S)-(((2R,3S,4R,5R)-5-(2,6-Diamino-9H-purin-9-yl)-3,4-dihydroxy-4-methyltetrahydrofuran-2-yl)methoxy)-(((S)-1-isopropoxy-1-oxopropan-2-yl)amino)phosphoryl)oxy)-phenyl)propanoate 15c(Sp) and Isopropyl 3-(2-(((R)-(((2R,3S,4R,5R)-5-(2,6-Diamino-9H-purin-9-yl)-3,4-dihydroxy-4-methyltetrahydrofuran-2-yl)methoxy)(((S)-1-isopropoxy-1-oxopropan-2-yl)amino)phosphoryl)oxy)phenyl)propanoate assessed as compound formation incubated for 4 hrs at 37 degC by LC-MS/MS method", "type": "ADME, cell-based", "settings": "huh-7, 4 h", "outline": "as §5"}, "Hepatocyte [9]": {"test_system": "Hepatocyte", "test": "as §6, with “primary hepatocytes” for “HuH7 cells”", "type": "ADME, cell-based", "outline": "as §4"}, "Hepatitis C virus": {"test_system": "Hepatitis C virus", "test": "Antiviral activity against HCV infected in human HuH7 cells assessed as reduction in replicon RNA levels incubated for 5 days by RT-PCR assay", "type": "functional, organism-based, Hepacivirus hominis", "settings": "Huh-7, 120 h", "outline": "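Huh-7 clone B cells carrying HCV replicon RNA, seeded at 3000 cells/well; compounds added in dose response in triplicate right after seeding. Incubated 5 days at 37 °C, 5% CO₂. Total RNA extracted; replicon RNA and rRNA internal control co-amplified by one-step multiplex real-time RT-PCR. Antiviral effect taken as ΔCt versus no-drug control; cytotoxicity read from rRNA reduction.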"}, "Vero": {"test_system": "Vero", "test": "Cytotoxicity against African green monkey Vero cells assessed as reduction in cell viability incubated for 5 days by Cell-titer 96 aqueous one solution cell proliferation assay", "type": "cell-based", "settings": "chlorocebus sabaeus, vero, 120 h"}, "HepG2 [10]": {"test_system": "HepG2", "test": "Mitochondrial toxicity in human HepG2 cells assessed as effect on mitochondrial cytochrome c oxidase subunit 2 DNA level incubated for 14 days by real-time PCR method", "type": "cell-based", "settings": "hepg2, 336 h", "outline": "(§7)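 HepG2 cells in DMEM with 4.5 g/L glucose and 10% heat-inactivated FBS, seeded at 5000 cells/well on collagen; compounds added 1 day later at final 1–50 μM. Medium and compound renewed every 3–4 days for 14 days; duplicates in two independent experiments. COXII mtDNA and nuclear β-actin DNA measured by real-time PCR, normalised to untreated control; IC₅₀ calculated.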"}, "HepG2 [11]": {"test_system": "HepG2", "test": "Mitochondrial toxicity in human HepG2 cells assessed as effect on nuclear beta-actin DNA level incubated for 14 days by real-time PCR method", "type": "cell-based", "settings": "hepg2, 336 h", "outline": "as §7"}, "HepG2 [12]": {"test_system": "HepG2", "test": "Mitochondrial toxicity in human HepG2 cells assessed as induction of lactic acid levels at 1 uM incubated for 14 days", "type": "cell-based", "settings": "hepg2, 336 h", "outline": "(§8)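 After 14 days of HepG2 exposure to compound (same culture regimen as the mtDNA assay), lactic acid in culture supernatant quantified with a D-/L-lactic acid kit by absorbance. Results expressed as % lactic acid over % nuclear DNA (β-actin control); mean of triplicates from a single plate.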"}, "HepG2 [13]": {"test_system": "HepG2", "test": "Mitochondrial toxicity in human HepG2 cells assessed as induction of lactic acid levels at 10 uM incubated for 14 days", "type": "cell-based", "settings": "hepg2, 336 h", "outline": "as §8"}, "HepG2 [14]": {"test_system": "HepG2", "test": "Mitochondrial toxicity in human HepG2 cells assessed as induction of lactic acid levels at 50 uM incubated for 14 days", "type": "cell-based", "settings": "hepg2, 336 h", "outline": "as §8"}, "[15]": {"test": "Drug metabolism in human HuH7 cells assessed as 2'-C-Me-DAPN-TP level per million cells at 50 uM incubated for 4 hrs at 37 degC by LC-MS/MS method", "type": "ADME, cell-based", "settings": "huh-7, 4 h", "outline": "(§9)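 Huh-7 cells (after attachment) or freshly plated primary human hepatocytes (after overnight acclimatation), 1 × 10⁶ cells/well, exposed to 50 μM compound for 4 h at 37 °C. Cells washed twice with ice-cold PBS and extracted overnight at −20 °C in 70% methanol containing 20 nM ddATP. Mono-, di- and triphosphates quantified by LC–MS/MS as pmol/10⁶ cells; three replicates.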"}, "[16]": {"test": "Drug metabolism in human HuH7 cells assessed as 2'-C-Me-GTP level at 50 uM incubated for 4 hrs at 37 degC by LC-MS/MS method", "type": "ADME, cell-based", "settings": "huh-7, 4 h", "outline": "as §9"}, "[17]": {"test": "Drug metabolism in human primary hepatocytes assessed as 2'-C-Me-DAPN-TP level at 50 uM incubated for 4 hrs at 37 degC by LC-MS/MS method", "type": "ADME, cell-based, Hepatocyte", "outline": "as §9"}}, "note": "The source made the active and inactive calls. The rule behind the calls is not given here.", "data": [{"smiles": "C[C@@]1(O)[C@H](O)[C@@H](COP(=O)(O)OP(=O)(O)OP(=O)(O)O)O[C@H]1n1cnc2c(N)nc(N)nc21", "values": [{"measurement": "IC50", "setting": "[1]", "result": 3.4, "unit": "µM"}, {"measurement": "inhibition", "setting": "Hepacivirus hominis [2]", "result": "Dose-dependent effect"}, {"measurement": "inhibition", "setting": "Hepacivirus hominis [3]", "result": "Active"}, {"measurement": "Drug metabolism", "setting": "Hepatocyte [4]", "result": "metabolite_detected"}, {"measurement": "Drug metabolism", "setting": "[5]", "result": "metabolite_detected"}, {"measurement": "Drug metabolism", "setting": "Hepatocyte [6]", "result": "metabolite_detected"}, {"measurement": "Drug metabolism", "setting": "[7]", "result": "metabolite_detected"}, {"measurement": "Drug metabolism", "setting": "[8]", "result": "metabolite_detected"}, {"measurement": "Drug metabolism", "setting": "Hepatocyte [9]", "result": "metabolite_detected"}]}, {"smiles": "CC(C)OC(=O)CCc1ccccc1OP(=O)(N[C@@H](C)C(=O)OC(C)C)OC[C@H]1O[C@@H](n2cnc3c(N)nc(N)nc32)[C@](C)(O)[C@H]1O", "note": "(stereo not given in full)", "values": [{"measurement": "EC50", "setting": "Hepatitis C virus", "result": 0.7, "unit": "µM"}, {"measurement": "EC90", "setting": "Hepatitis C virus", "result": 2.5, "unit": "µM"}, {"measurement": "CC50", "setting": "Vero", "result": "> 100", "unit": "µM"}, {"measurement": "CC50", "setting": "HepG2 [10]", "result": "> 50", "unit": "µM"}, {"measurement": "CC50", "setting": "HepG2 [11]", "result": "> 50", "unit": "µM"}, {"measurement": "Activity", "setting": "HepG2 [12]", "result": 90, "unit": "%"}, {"measurement": "Activity", "setting": "HepG2 [13]", "result": 81, "unit": "%"}, {"measurement": "Activity", "setting": "HepG2 [14]", "result": 80, "unit": "%"}, {"measurement": "Drug metabolism", "setting": "[15]", "result": "metabolite_detected"}, {"measurement": "Drug metabolism", "setting": "[16]", "result": "metabolite_detected"}, {"measurement": "Drug metabolism", "setting": "[17]", "result": "metabolite_detected"}]}]}
